Laboratory results taken from the M2OR odorant receptor database.

Columns and labels:
Settings in all cases: stereoisomer not certain
UniProt Q8VG27 = molecular target: T1, UniProt Q8VG27
T1 sequence (whole entry): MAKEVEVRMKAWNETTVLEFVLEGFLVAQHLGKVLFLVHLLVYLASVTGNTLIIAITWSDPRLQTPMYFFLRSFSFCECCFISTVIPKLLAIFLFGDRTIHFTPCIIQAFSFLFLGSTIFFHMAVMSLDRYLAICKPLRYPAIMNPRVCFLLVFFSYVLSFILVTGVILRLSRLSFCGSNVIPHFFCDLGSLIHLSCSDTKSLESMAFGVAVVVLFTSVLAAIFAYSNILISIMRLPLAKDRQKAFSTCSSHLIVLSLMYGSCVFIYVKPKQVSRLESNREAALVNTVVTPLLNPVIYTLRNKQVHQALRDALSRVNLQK
Method in brief: (§1)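 Each entry records the cell line, G-protein, co-transfected protein and tags used. Methods varied with the source, often transient luciferase assays in mammalian cell lines. A receptor–molecule pair is called responsive (active) if the original authors judged its signal statistically different from baseline and non-responsive (inactive) otherwise.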

UniProt Q8VG28 = molecular target: UniProt Q8VG28
UniProt Q8VG28, sequence (Q8VG28 as listed by the source): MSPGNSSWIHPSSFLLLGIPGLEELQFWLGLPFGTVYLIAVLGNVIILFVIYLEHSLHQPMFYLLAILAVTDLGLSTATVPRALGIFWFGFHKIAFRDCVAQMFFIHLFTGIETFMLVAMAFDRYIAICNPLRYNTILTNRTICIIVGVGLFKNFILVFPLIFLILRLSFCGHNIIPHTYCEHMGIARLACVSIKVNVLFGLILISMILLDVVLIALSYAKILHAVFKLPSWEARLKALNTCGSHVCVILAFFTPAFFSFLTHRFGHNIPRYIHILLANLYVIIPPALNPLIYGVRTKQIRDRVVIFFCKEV
Method in brief: as §1

UniProt Q8VG49 = molecular target: T2, UniProt Q8VG49
T2 sequence (whole entry): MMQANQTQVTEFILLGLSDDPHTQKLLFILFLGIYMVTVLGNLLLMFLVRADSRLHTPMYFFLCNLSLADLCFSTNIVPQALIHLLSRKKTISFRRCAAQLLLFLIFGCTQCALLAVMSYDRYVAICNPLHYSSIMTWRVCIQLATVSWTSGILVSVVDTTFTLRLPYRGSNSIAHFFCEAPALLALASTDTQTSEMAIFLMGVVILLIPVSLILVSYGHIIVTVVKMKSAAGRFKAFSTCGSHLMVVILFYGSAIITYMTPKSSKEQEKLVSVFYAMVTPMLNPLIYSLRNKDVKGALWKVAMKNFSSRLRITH
Method in brief: as §1

UniProt Q8VG53 = molecular target: T3, UniProt Q8VG53
T3 sequence (whole entry): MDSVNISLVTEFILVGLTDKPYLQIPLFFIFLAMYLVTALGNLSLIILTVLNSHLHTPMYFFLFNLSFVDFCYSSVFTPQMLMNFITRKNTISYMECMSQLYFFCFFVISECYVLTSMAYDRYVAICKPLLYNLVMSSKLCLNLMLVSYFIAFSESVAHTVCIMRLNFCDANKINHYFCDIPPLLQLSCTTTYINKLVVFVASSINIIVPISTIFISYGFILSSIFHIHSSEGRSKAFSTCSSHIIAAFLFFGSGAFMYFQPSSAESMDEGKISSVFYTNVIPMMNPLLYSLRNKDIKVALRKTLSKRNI
Method in brief: as §1

UniProt Q8VG64 = molecular target: T4, UniProt Q8VG64
T4 sequence (whole entry): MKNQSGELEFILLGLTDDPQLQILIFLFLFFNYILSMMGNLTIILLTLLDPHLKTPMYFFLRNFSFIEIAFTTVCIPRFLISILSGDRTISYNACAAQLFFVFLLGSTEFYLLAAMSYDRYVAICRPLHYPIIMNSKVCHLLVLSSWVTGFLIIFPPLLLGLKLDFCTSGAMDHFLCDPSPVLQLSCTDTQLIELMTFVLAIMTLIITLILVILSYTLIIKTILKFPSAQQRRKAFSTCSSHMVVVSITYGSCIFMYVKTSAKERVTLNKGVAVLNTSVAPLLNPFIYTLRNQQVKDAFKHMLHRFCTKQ
Method in brief: as §1

UniProt Q8VG77 = molecular target: T5, UniProt Q8VG77
T5 sequence (whole entry): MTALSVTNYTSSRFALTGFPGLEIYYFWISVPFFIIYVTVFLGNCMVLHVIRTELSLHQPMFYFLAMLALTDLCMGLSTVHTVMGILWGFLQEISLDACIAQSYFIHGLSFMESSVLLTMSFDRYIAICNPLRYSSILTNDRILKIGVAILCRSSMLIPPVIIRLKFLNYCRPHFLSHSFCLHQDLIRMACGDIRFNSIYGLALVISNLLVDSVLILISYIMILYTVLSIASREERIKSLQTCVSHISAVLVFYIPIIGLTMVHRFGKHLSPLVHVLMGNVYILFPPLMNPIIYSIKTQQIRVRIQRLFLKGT
Method in brief: as §1

UniProt Q8VG96 = molecular target: T6, UniProt Q8VG96
T6 sequence (whole entry): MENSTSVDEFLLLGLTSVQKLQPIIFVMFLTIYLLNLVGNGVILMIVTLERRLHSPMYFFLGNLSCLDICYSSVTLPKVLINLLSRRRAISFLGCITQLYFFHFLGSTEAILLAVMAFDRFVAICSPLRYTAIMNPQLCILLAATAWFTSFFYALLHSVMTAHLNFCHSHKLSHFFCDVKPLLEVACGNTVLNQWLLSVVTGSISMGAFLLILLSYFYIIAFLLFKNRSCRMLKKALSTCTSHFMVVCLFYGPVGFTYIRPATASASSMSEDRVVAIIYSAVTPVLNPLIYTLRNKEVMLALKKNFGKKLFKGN
Method in brief: as §1

UniProt Q8VGB9 = molecular target: T7, UniProt Q8VGB9
T7 sequence (whole entry): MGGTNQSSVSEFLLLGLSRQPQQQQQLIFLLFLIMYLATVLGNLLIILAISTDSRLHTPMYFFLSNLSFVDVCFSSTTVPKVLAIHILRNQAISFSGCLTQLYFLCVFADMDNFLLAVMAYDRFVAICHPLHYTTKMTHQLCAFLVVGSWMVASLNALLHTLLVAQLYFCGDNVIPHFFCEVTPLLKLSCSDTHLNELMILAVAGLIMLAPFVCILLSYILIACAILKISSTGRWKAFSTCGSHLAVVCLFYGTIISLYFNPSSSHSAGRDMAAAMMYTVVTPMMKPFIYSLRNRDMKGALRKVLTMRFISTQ
Method in brief: as §1

UniProt Q8VGC6 = molecular target: T8, UniProt Q8VGC6
T8 sequence (whole entry): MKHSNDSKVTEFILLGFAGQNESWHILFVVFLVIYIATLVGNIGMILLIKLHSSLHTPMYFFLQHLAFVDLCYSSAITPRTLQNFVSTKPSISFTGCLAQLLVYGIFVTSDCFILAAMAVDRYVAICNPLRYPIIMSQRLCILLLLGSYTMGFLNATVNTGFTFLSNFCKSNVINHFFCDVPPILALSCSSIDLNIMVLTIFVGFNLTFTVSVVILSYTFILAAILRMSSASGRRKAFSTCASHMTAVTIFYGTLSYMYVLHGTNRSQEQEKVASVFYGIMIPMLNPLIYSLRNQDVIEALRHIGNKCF
Method in brief: as §1

UniProt Q8VGD7 = molecular target: T9, UniProt Q8VGD7
T9 sequence (whole entry): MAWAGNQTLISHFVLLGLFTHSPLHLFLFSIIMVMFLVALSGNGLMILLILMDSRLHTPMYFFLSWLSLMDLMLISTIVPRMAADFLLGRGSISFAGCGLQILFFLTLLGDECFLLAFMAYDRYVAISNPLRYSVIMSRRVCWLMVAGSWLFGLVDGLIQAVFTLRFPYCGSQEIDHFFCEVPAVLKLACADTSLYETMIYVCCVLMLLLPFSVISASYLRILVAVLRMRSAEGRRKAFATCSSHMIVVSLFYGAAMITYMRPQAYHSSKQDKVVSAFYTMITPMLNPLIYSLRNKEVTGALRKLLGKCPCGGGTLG
Method in brief: as §1

UniProt Q8VGH1 = molecular target: T10, UniProt Q8VGH1
T10 sequence (whole entry): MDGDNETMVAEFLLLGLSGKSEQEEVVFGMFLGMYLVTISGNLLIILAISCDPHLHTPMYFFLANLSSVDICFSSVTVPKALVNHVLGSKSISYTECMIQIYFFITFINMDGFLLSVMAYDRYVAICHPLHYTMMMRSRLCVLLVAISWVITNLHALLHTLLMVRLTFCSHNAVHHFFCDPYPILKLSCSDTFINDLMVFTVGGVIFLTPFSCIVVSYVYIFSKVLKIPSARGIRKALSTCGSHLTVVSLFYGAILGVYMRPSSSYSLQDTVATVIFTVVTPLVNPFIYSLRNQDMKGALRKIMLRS
Method in brief: as §1

UniProt Q8VGJ1 = molecular target: T11, UniProt Q8VGJ1
T11 sequence (whole entry): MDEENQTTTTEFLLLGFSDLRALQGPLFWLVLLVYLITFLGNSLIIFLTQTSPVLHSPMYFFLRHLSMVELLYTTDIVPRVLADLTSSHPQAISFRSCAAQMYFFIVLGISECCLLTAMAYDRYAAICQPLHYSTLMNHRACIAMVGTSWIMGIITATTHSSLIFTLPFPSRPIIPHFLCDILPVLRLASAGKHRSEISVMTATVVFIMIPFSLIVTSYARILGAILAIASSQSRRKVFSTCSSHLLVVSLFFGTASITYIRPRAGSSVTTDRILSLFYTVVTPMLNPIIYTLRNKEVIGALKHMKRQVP
Method in brief: as §1

UniProt Q8VGJ3 = molecular target: T12, UniProt Q8VGJ3
T12 sequence (whole entry): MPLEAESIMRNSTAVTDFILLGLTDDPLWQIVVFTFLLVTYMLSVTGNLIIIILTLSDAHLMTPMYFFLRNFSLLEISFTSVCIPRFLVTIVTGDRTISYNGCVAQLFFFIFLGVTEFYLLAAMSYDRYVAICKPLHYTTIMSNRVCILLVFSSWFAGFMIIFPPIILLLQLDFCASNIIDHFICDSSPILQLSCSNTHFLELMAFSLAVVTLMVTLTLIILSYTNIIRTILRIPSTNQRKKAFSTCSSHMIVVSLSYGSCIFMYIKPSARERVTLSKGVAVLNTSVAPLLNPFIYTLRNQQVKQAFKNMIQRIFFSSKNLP
Method in brief: as §1

UniProt Q8VGJ5 = molecular target: T13, UniProt Q8VGJ5
T13 sequence (whole entry): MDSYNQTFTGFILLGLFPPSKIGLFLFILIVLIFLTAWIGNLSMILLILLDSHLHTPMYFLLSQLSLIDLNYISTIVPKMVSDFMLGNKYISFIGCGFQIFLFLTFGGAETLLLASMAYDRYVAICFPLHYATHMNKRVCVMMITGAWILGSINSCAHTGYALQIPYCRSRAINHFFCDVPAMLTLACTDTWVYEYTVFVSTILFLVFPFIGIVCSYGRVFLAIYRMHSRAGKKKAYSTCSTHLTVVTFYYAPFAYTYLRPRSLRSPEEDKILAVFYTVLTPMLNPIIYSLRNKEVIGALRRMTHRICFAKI
Method in brief: as §1

UniProt Q8VGL0 = molecular target: T14, UniProt Q8VGL0
T14 sequence (whole entry): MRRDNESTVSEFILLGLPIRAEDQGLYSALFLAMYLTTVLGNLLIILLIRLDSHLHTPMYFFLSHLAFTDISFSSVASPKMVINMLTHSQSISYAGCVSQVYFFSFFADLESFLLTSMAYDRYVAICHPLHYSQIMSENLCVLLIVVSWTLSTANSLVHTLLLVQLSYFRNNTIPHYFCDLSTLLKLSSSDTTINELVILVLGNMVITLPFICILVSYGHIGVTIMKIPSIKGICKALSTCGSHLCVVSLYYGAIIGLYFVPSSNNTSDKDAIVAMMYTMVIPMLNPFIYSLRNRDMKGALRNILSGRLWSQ
Method in brief: as §1

UniProt Q8VGL7 = molecular target: T15, UniProt Q8VGL7
T15 sequence (whole entry): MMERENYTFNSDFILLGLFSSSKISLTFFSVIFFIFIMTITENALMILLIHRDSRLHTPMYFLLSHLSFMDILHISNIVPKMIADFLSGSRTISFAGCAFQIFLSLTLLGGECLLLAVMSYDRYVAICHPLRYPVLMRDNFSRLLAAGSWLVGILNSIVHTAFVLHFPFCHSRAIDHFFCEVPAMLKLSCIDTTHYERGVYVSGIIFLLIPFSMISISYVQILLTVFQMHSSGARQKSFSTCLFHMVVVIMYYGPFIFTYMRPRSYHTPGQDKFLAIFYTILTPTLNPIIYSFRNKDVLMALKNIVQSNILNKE
Method in brief: as §1

Structure (SMILES) | odorant receptor agonist call (UniProt Q8VG27) | odorant receptor agonist call (UniProt Q8VG28) | odorant receptor agonist call (UniProt Q8VG49) | odorant receptor agonist call (UniProt Q8VG53) | odorant receptor agonist call (UniProt Q8VG64) | odorant receptor agonist call (UniProt Q8VG77) | odorant receptor agonist call (UniProt Q8VG96) | odorant receptor agonist call (UniProt Q8VGB9) | odorant receptor agonist call (UniProt Q8VGC6) | odorant receptor agonist call (UniProt Q8VGD7) | odorant receptor agonist call (UniProt Q8VGH1) | odorant receptor agonist call (UniProt Q8VGJ1) | odorant receptor agonist call (UniProt Q8VGJ3) | odorant receptor agonist call (UniProt Q8VGJ5) | odorant receptor agonist call (UniProt Q8VGL0) | odorant receptor agonist call (UniProt Q8VGL7)
CCCCCCCO | inactive | inactive | inactive | inactive | inactive | inactive | inactive | inactive | active | inactive | inactive | inactive | inactive | active | inactive | inactive
CCCCCCO | inactive | inactive | inactive | inactive | inactive | inactive | inactive | active | inactive | inactive | inactive | inactive | inactive | inactive | inactive | inactive
CCCCCCCCS | inactive |  | inactive | inactive | inactive | inactive | inactive | inactive | active | inactive | inactive | inactive | inactive | inactive | inactive | inactive
CCCCOC=O | inactive |  | inactive | inactive | inactive | inactive | inactive | inactive | inactive | inactive | inactive | inactive | inactive | inactive | inactive | inactive
